# Assay results: ChEMBL document CHEMBL2021883, “Amino acid, dipeptide and pseudodipeptide conjugates of ring-substituted 8-aminoquinolines: synthesis and evaluation of anti-infective, β-haematin inhibition and cytotoxic activities” (Eur J Med Chem, 2012)
# Active and inactive are the calls of the source. Unless noted, the calls are words filed in the database; no cut-off is given here.
# Tests used:
# [1] = tested on: Staphylococcus aureus; assay: Antimicrobial activity against methicillin-resistant Staphylococcus aureus ATCC 43300 by CLSI method; format: functional, organism-based
# [2] = Selectivity index, ratio of IC50 for african green monkey Vero cells to IC50 for chloroquine-sensitive Plasmodium falciparum D6; format: toxicity, cell-based; conditions: Vero cells versus Plasmodium falciparum D6, read-out: Ratio IC50
# [3] = tested on: Candida albicans; assay: Antifungal activity against Candida albicans at 20 ug/ml; format: functional, organism-based
# Summary of the method: (§1)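 Broth dilution antifungal testing followed the NCCLS reference method for yeasts, with 20 as the highest test concentration. MIC was the lowest concentration with no detectable growth. MFC was the lowest concentration killing the organism.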
# [4] = tested on: Pichia kudriavzevii; assay: Fungicidal activity against Candida krusei at 20 ug/ml; format: functional, organism-based; summary of the method: as §1
# [5] = tested on: Mycobacterium intracellulare; assay: Antimicrobial activity against Mycobacterium intracellulare ATCC 23068 by Franzblau method; format: functional, organism-based
# [6] = tested on: Nakaseomyces glabratus; assay: Antifungal activity against Candida glabrata; format: functional, organism-based
# Summary of the method: (§2)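 Yeasts and A. fumigatus were tested by broth microdilution following the NCCLS antifungal standards. The highest test concentration was 20.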
# [7] = tested on: Plasmodium falciparum; assay: Antimalarial activity against chloroquine-sensitive Plasmodium falciparum D6 assessed as plasmodial LDH activity; format: functional, organism-based
# [8] = tested on: Vero; assay: Cytotoxicity against african green monkey Vero cells upto 23.8 […] by neutral dye assay; format: cell-based, Chlorocebus sabaeus
# Summary of the method: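 Vero monkey kidney cells were exposed to compound up to a highest concentration of 23.8, with viability read by neutral red uptake.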
# [9] = tested on: Staphylococcus aureus; assay: Antimicrobial activity against Staphylococcus aureus ATCC 29213 by CLSI method; format: functional, organism-based
# [10] = tested on: Leishmania donovani; assay: Antileishmanial activity against Leishmania donovani promastigote by Alamar Blue assay; format: functional, organism-based
# [11] = tested on: Candida albicans; assay: Fungicidal activity against Candida albicans at 20 ug/ml; format: functional, organism-based; summary of the method: as §1
# [12] = tested on: Aspergillus fumigatus; assay: Antifungal activity against Aspergillus fumigatus; format: functional, organism-based; summary of the method: as §2
# [13] = tested on: Pseudomonas aeruginosa; assay: Antimicrobial activity against Pseudomonas aeruginosa ATCC 27853 by CLSI method; format: functional, organism-based
# Summary of the method: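 Antibacterial testing used CLSI/NCCLS broth dilution for aerobically growing bacteria, with 20 as the highest test concentration.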
# [14] = tested on: Cryptococcus neoformans; assay: Antifungal activity against Cryptococcus neoformans; format: functional, organism-based; summary of the method: as §2
# [15] = tested on: Escherichia coli; assay: Antimicrobial activity against Escherichia coli ATCC 35218 by CLSI method; format: functional, organism-based
# [16] = Inhibition of beta-hematin formation; format: functional
# [17] = tested on: Pichia kudriavzevii; assay: Antifungal activity against Candida krusei at 20 ug/ml; format: functional, organism-based; summary of the method: as §1
# [18] = tested on: Plasmodium falciparum; assay: Antimalarial activity against chloroquine-resistant Plasmodium falciparum W2 assessed as plasmodial LDH activity; format: functional, organism-based
# [19] = Selectivity index, ratio of IC50 for african green monkey Vero cells to IC50 for chloroquine-resistant Plasmodium falciparum W2; format: toxicity, cell-based; conditions: Vero cells versus Plasmodium falciparum W2, read-out: Ratio IC50
# [20] = Ratio of chloroquine IC50 to compound IC50 for inhibition of beta-hematin formation
# [21] = tested on: Plasmodium berghei; assay: Antimalarial activity against Plasmodium berghei blood-schizont in mouse malaria model assessed as elimination of parasitemia at 10 mg/kg, po for 4 days for 4 days measured after 7 days; format: functional, organism-based; design: dose 10 mg/kg
# Summary of the method: (§3)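 P. berghei-infected mice, 6 per group, received compound orally once daily for 4 days at 10, 25, 50 or 100 mg/kg/day. "Active" meant all treated animals were parasitaemia-negative up to D+7. "Curative" meant complete parasite elimination with survival to D+60. Outcomes were recorded as cured/total.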
# [22] = tested on: Plasmodium berghei; assay: Antimalarial activity against Plasmodium berghei blood-schizont in mouse malaria model assessed as disease curative activity at 100 mg/kg, po after 60 days; format: functional; summary of the method: as §3
# [23] = tested on: Plasmodium berghei; assay: Antimalarial activity against Plasmodium berghei blood-schizont in mouse malaria model assessed as elimination of parasitemia at 25 mg/kg, po for 4 days for 4 days measured after 7 days; format: functional, organism-based; design: dose 25 mg/kg; summary of the method: as §3
# [24] = tested on: Plasmodium berghei; assay: Antimalarial activity against Plasmodium berghei blood-schizont in mouse malaria model assessed as elimination of parasitemia at 50 mg/kg, po for 4 days for 4 days measured after 7 days; format: functional, organism-based; design: dose 50 mg/kg; summary of the method: as §3
# [25] = tested on: Nakaseomyces glabratus; assay: Antifungal activity against Candida glabrata at 20 ug/ml; format: functional, organism-based; summary of the method: as §1
# [26] = tested on: Nakaseomyces glabratus; assay: Fungicidal activity against Candida glabrata at 20 ug/ml; format: functional, organism-based; summary of the method: as §1
# [27] = tested on: Cryptococcus neoformans; assay: Fungicidal activity against Cryptococcus neoformans at 20 ug/ml; format: functional, organism-based; summary of the method: as §1
# [28] = Plasmodium falciparum, D6, read-out: IC50
# [29] = Plasmodium falciparum, W2, read-out: IC50
Compound,Activity [1],selectivity ratio [2],Activity [3],Activity [4],Activity [5],"IC50 [7, 28] [µg/mL]",IC50 [8],Activity [9],IC50 [10],IC90 [10],Activity [11],Activity [12],Activity [13],IC50 [14] [µg/mL],MFC [14] [µg/mL],MIC [14] [µg/mL],Activity [15],IC50 [16] [µM],"IC50 [18, 29] [µg/mL]",selectivity ratio [19],other results
COc1cc(NC(C)CCCNC(=O)C[C@@H](NC(=O)[C@H](N)CCCN)C(=O)O)c2nc(C(C)(C)C)ccc2c1 (stereo partly specified),inactive,> 9.5,inactive,inactive,inactive,2.5,Non-toxic,inactive,Not Active,inactive,inactive,inactive,inactive,4.86,10,10,inactive,> 1000,3.4,> 7,IC50 [6]: 13.7 µg/mL; MFC [6]: 20 µg/mL; MIC [6]: 20 µg/mL; Activity [17]: inactive
COc1cc(NC(C)CCCNC(=O)C[C@H](NC(=O)[C@@H](N)CCCCN)C(=O)O)c2ncccc2c1 (stereo partly specified),inactive,> 183,,,inactive,0.13,Non-toxic,inactive,Not Active,inactive,,,inactive,,,,inactive,5.8,0.26,> 91.5,Ratio IC50 [20]: 16; Activity [21]: Active; Activity [22]: 100%; Activity [23]: Active; Activity [24]: Active
COc1cc(NC(C)CCCNC(=O)CC[C@@H](NC(=O)[C@H](N)CCCCN)C(=O)O)c2nc(C(C)(C)C)ccc2c1 (stereo partly specified),inactive,,inactive,inactive,inactive,,Non-toxic,inactive,Not Active,inactive,inactive,inactive,inactive,15.2,,20,inactive,> 1000,,,IC50 [7]: Not Active; Activity [25]: inactive; Activity [26]: inactive; Activity [27]: inactive; Activity [17]: inactive; IC50 [18]: Not Active
COc1cc(NC(C)CCCNC(=O)[C@H](CCCCN)NC(=O)[C@@H](N)CCCCN)c2ncccc2c1 (stereo partly specified),inactive,> 11.9,inactive,,inactive,2,Non-toxic,inactive,Not Active,inactive,inactive,inactive,inactive,7,20,10,inactive,618,2.8,> 8.5,Activity [21]: Active; Activity [22]: 100%; Activity [23]: Active; Activity [24]: Active
